Laboratory results taken from ChEMBL document CHEMBL1772978, “Exploration of the activity of 7-pyrrolidino-8-methoxyisothiazoloquinolones against methicillin-resistant Staphylococcus aureus (MRSA)” (J Med Chem, 2011).
Values after ≈ are worked out from the molar mass of the structure shown.

How the values were obtained:
[1] = system: Staphylococcus aureus; experiment: Antibacterial activity against methicillin-sensitive Staphylococcus aureus ATCC 29213 after 24 hrs by microdilution method; format: functional; conditions: ATCC 29213, 24 h
How it was run: (§1)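 MIC taken as the lowest concentration with no visible bacterial growth after 18-24 h at 37 °C, given in μg/mL; modal value of multiple experiments.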

[2] = Cytotoxicity against human Hep2 cells after 72 hrs by alamar blue assay; format: cell-based; conditions: HEp-2 cells
[3] = system: Staphylococcus aureus; experiment: Antibacterial activity against methicillin- and quinolone-resistant Staphylococcus aureus ATCC700699 after 24 hrs by microdilution method; format: functional; conditions: ATCC700699, 24 h
How it was run: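 Broth microdilution; MIC read as the lowest compound concentration that prevents visible bacterial growth after incubation at 37 °C for 18–24 h, and expressed in μg/mL.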

[4] = system: Escherichia coli; experiment: Antibacterial activity against Escherichia coli ATCC25922 after 24 hrs by microdilution method; format: functional; conditions: ATCC25922, 24 h; how it was run: as §1

Row | SMILES | MIC [1] [mg/L] | CC50 at 72 h [2] [µM] | MIC [3] [mg/L] | MIC [4] [mg/L]
1 | CN[C@H](C)[C@@H]1CCN(c2c(F)cc3c(=O)c4c(=O)[nH]sc4n(C4CC4)c3c2OC)C1 | 0.02 (≈ 0.0462 µM) | 29 | 0.5 (≈ 1.16 µM) | 0.06 (≈ 0.139 µM)
2 | COc1c(N2CC[C@@H]([C@@H](C)NCCF)C2)c(F)cc2c(=O)c3c(=O)[nH]sc3n(C3CC3)c12 | 0.004 (≈ 0.00861 µM) | 74 | 0.25 (≈ 0.538 µM) | 0.06 (≈ 0.129 µM)
3 | COc1c(N2CC[C@@H](C(C)NC3CCCC3)C2)c(F)cc2c(=O)c3c(=O)[nH]sc3n(C3CC3)c12 (mixture of isomers) | 0.06 | 42 | 4 | –
4 | COc1c(N2CC[C@@H]([C@H](C)N(C)C)C2)c(F)cc2c(=O)c3c(=O)[nH]sc3n(C3CC3)c12 | 0.008 (≈ 0.0179 µM) | 39 | 0.5 (≈ 1.12 µM) | 0.06 (≈ 0.134 µM)
5 | COc1c(N2CC[C@@H](C(C)NC(C)C)C2)c(F)cc2c(=O)c3c(=O)[nH]sc3n(C3CC3)c12 (mixture of isomers) | 0.02 | 51 | 0.5 | 0.5
6 | CCN[C@@H](C)[C@@H]1CCN(c2c(F)cc3c(=O)c4c(=O)[nH]sc4n(C4CC4)c3c2OC)C1 | 0.004 (≈ 0.00896 µM) | 27 | 0.13 (≈ 0.291 µM) | 0.06 (≈ 0.134 µM)
7 | COc1c(N2CC[C@@H](C(C)N)C2)c(F)cc2c(=O)c3c(=O)[nH]sc3n(C3CC3)c12 (mixture of isomers) | 0.004 | 9 | 0.06 | 0.02
8 | COc1c(N2CC[C@@H](CNC3CC3)C2)c(F)cc2c(=O)c3c(=O)[nH]sc3n(C3CC3)c12 | 0.004 (≈ 0.009 µM) | 23 | 0.06 (≈ 0.135 µM) | 0.03 (≈ 0.0675 µM)
9 | COc1c(N2CC[C@@H](N)C2)c(F)cc2c(=O)c3c(=O)[nH]sc3n(C3CC3)c12 | 0.03 (≈ 0.0768 µM) | 25 | 2 (≈ 5.12 µM) | 0.008 (≈ 0.0205 µM)
10 | CNC(C)[C@@H]1CCN(c2c(F)cc3c(=O)c4c(=O)[nH]sc4n(C4CC4)c3c2OC)C1 (mixture of isomers) | 0.008 | 42 | 0.25 | 0.03
11 | CNC[C@@H]1CCN(c2c(F)cc3c(=O)c4c(=O)[nH]sc4n(C4CC4)c3c2OC)C1 | 0.008 (≈ 0.0191 µM) | 28 | 0.5 (≈ 1.19 µM) | 0.06 (≈ 0.143 µM)
12 | COc1c(N2CC[C@@H](CN(C)C)C2)c(F)cc2c(=O)c3c(=O)[nH]sc3n(C3CC3)c12 | 0.06 (≈ 0.139 µM) | > 100 | 4 (≈ 9.25 µM) | 0.13 (≈ 0.301 µM)
13 | CNC(C)[C@H]1CCN(c2c(F)cc3c(=O)c4c(=O)[nH]sc4n(C4CC4)c3c2OC)C1 (mixture of isomers) | 0.06 | > 100 | 2 | 0.13
14 | COc1c(N2CC[C@H](N)C2)c(F)cc2c(=O)c3c(=O)[nH]sc3n(C3CC3)c12 | 0.008 (≈ 0.0205 µM) | 19 | 0.5 (≈ 1.28 µM) | 0.008 (≈ 0.0205 µM)
15 | COc1c(N2CCC(C(C)(C)NC3CC3)C2)c(F)cc2c(=O)c3c(=O)[nH]sc3n(C3CC3)c12 (racemic) | 0.02 (≈ 0.0423 µM) | 54 | 0.25 (≈ 0.529 µM) | 0.25 (≈ 0.529 µM)
16 | COc1c(N2CC[C@@H](C(C)N(C)C)C2)c(F)cc2c(=O)c3c(=O)[nH]sc3n(C3CC3)c12 (mixture of isomers) | 0.03 | 40 | 1 | 0.06
17 | COc1c(N2CC[C@@H](CN)C2)c(F)cc2c(=O)c3c(=O)[nH]sc3n(C3CC3)c12 | 0.008 (≈ 0.0198 µM) | 11 | 0.25 (≈ 0.618 µM) | 0.004 (≈ 0.00989 µM)

Row | SMILES | MIC [1] [mg/L] | CC50 at 72 h [2] [µM] | MIC [3] [mg/L] | MIC [4] [mg/L]
18 | COc1c(N2CC[C@H](C(C)NC3CC3)C2)c(F)cc2c(=O)c3c(=O)[nH]sc3n(C3CC3)c12 (mixture of isomers) | 0.02 | 43 | 0.13 | 0.13
19 | COc1c(N2CC[C@H]([C@@H](C)N)C2)c(F)cc2c(=O)c3c(=O)[nH]sc3n(C3CC3)c12 | 0.02 (≈ 0.0478 µM) | 51 | 1 (≈ 2.39 µM) | 0.06 (≈ 0.143 µM)
20 | COc1c(N2CC[C@H]([C@H](C)N)C2)c(F)cc2c(=O)c3c(=O)[nH]sc3n(C3CC3)c12 | 0.03 (≈ 0.0717 µM) | 15 | 1 (≈ 2.39 µM) | 0.06 (≈ 0.143 µM)
21 | COc1c(N2CC[C@@H](C(C)(C)N(C)C)C2)c(F)cc2c(=O)c3c(=O)[nH]sc3n(C3CC3)c12 | 0.06 (≈ 0.13 µM) | 90 | 1 (≈ 2.17 µM) | 0.13 (≈ 0.282 µM)
22 | COc1c(N2CC[C@@H](C(C)NCC3CC3)C2)c(F)cc2c(=O)c3c(=O)[nH]sc3n(C3CC3)c12 (mixture of isomers) | 0.03 | 43 | 0.5 | 0.25
23 | CCNC(C)(C)[C@@H]1CCN(c2c(F)cc3c(=O)c4c(=O)[nH]sc4n(C4CC4)c3c2OC)C1 | 0.02 (≈ 0.0434 µM) | 50 | 0.5 (≈ 1.09 µM) | 0.13 (≈ 0.282 µM)
24 | CNC(C)(C)[C@@H]1CCN(c2c(F)cc3c(=O)c4c(=O)[nH]sc4n(C4CC4)c3c2OC)C1 | 0.008 (≈ 0.0179 µM) | 28 | 0.13 (≈ 0.291 µM) | 0.13 (≈ 0.291 µM)
25 | COc1c(N2CC[C@@H](C(N)c3ccccn3)C2)c(F)cc2c(=O)c3c(=O)[nH]sc3n(C3CC3)c12 (mixture of isomers) | 0.008 | 1 | 0.13 | 0.06
26 | CC[C@H](NC)[C@@H]1CCN(c2c(F)cc3c(=O)c4c(=O)[nH]sc4n(C4CC4)c3c2OC)C1 (mixture of isomers) | 0.008 | 29 | 0.5 | 0.06
27 | COc1c(N2CC[C@@H](CNC(C)C)C2)c(F)cc2c(=O)c3c(=O)[nH]sc3n(C3CC3)c12 | 0.02 (≈ 0.0448 µM) | 33 | 0.5 (≈ 1.12 µM) | 0.06 (≈ 0.134 µM)
28 | CCNC(C)[C@@H]1CCN(c2c(F)cc3c(=O)c4c(=O)[nH]sc4n(C4CC4)c3c2OC)C1 (mixture of isomers) | 0.008 | 40 | 0.25 | 0.06
29 | CC[C@@H](NC)[C@@H]1CCN(c2c(F)cc3c(=O)c4c(=O)[nH]sc4n(C4CC4)c3c2OC)C1 | 0.03 (≈ 0.0672 µM) | 58 | 2 (≈ 4.48 µM) | 0.13 (≈ 0.291 µM)
30 | COc1c(N2CC[C@H](C(C)N)C2)c(F)cc2c(=O)c3c(=O)[nH]sc3n(C3CC3)c12 (mixture of isomers) | 0.03 | – | 1 | 0.06
31 | COc1c(N2CC[C@@H](C(C)NCC(F)(F)F)C2)c(F)cc2c(=O)c3c(=O)[nH]sc3n(C3CC3)c12 (mixture of isomers) | 0.13 | 41 | 4 | –
32 | COc1c(N2CC[C@@H](C(N)c3ncco3)C2)c(F)cc2c(=O)c3c(=O)[nH]sc3n(C3CC3)c12 (mixture of isomers) | 0.004 | 5 | 0.25 | 0.06
33 | CN[C@@H]1CCN(c2c(F)cc3c(=O)c4c(=O)[nH]sc4n(C4CC4)c3c2OC)C1 | 0.006 (≈ 0.0148 µM) | 42 | 4 (≈ 9.89 µM) | 0.06 (≈ 0.148 µM)
34 | COc1c(N2CC[C@@H](C(C)(C)NCCF)C2)c(F)cc2c(=O)c3c(=O)[nH]sc3n(C3CC3)c12 | 0.004 (≈ 0.00836 µM) | 19 | 0.06 (≈ 0.125 µM) | 0.06 (≈ 0.125 µM)
